Assay results taken from ChEMBL document CHEMBL1140872, “Discovery of a potent and selective inhibitor for human carbonyl reductase 1 from propionate scanning applied to the macrolide zearalenone” (Bioorg Med Chem, 2009).

Columns and labels:
[1] = molecular target: T1, Carbonyl reductase [NADPH] 1 (Homo sapiens, UniProt P16152); test: Binding affinity to human recombinant carbonyl reductase 1 expressed in Escherichia coli assessed as NADPH oxidation using isatin as substrate
T1 sequence (P16152 whole entry): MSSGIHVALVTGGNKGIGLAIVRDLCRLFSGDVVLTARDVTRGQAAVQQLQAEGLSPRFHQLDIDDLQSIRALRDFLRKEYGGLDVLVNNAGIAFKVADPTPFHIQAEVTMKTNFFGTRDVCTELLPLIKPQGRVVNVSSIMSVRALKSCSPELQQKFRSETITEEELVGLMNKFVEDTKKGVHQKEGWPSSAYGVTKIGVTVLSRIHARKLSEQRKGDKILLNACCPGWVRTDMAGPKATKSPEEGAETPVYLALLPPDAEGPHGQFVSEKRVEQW
In short: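 Purified recombinant CBR1 (200 nM) and NADPH were added to compound in 50 mM sodium phosphate, pH 6.8, 1 mM MgCl2. NADPH oxidation was followed as the fluorescence decrease at 460 nm (excitation 355 nm). Rates came from linear regression after normalising to the fluorescence rise at injection. Compounds were titrated at two isatin levels, with no-protein background subtracted. Sigmoidal fit gave IC50, then Ki from the isatin concentration.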

[2] = molecular target: T2, Carbonyl reductase [NADPH] 1 (Homo sapiens) (UniProt P16152); test: Binding affinity to human recombinant carbonyl reductase 1 expressed in Escherichia coli assessed as thermal shift by differential scanning fluorimetry in absence of cofactor
T2 sequence (whole entry): T1 sequence (P16152 whole entry)
In short: (§1)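 Thermal-shift (DSF) binding assay with purified recombinant catalytic domains or proteins carrying an N- or C-terminal His6 tag or GST fusion. Purity was >95% by SDS/PAGE and identity was confirmed by MS. Protein was at 2 µM final in 10 mM HEPES pH 7.5 and 150 mM NaCl. Tm shift is reported, with 2 °C as the threshold for binding.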

[3] = molecular target: T2, Carbonyl reductase [NADPH] 1 (Homo sapiens); test: Binding affinity to human recombinant carbonyl reductase 1 expressed in Escherichia coli assessed as thermal shift by differential scanning fluorimetry in presence of NADPH; in short: as §1
[4] = molecular target: T3, Carbonyl reductase [NADPH] 3 (Homo sapiens) (UniProt O75828); test: Binding affinity to human recombinant carbonyl reductase 3 expressed in Escherichia coli assessed as thermal shift by differential scanning fluorimetry in presence of NADP+; in short: as §1
T3 sequence (whole entry): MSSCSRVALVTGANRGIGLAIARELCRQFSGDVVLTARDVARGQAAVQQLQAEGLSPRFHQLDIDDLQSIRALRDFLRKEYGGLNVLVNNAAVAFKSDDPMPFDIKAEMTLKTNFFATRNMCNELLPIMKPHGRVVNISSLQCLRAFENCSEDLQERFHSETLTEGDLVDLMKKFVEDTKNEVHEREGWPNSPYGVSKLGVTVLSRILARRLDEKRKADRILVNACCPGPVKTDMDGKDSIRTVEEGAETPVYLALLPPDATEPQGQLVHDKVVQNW

[5] = molecular target: T2, Carbonyl reductase [NADPH] 1 (Homo sapiens); test: Binding affinity to human recombinant carbonyl reductase 1 expressed in Escherichia coli assessed as thermal shift by differential scanning fluorimetry in presence of NADP+; in short: as §1
[6] = molecular target: T3, Carbonyl reductase [NADPH] 3 (Homo sapiens); test: Binding affinity to human recombinant carbonyl reductase 3 expressed in Escherichia coli assessed as thermal shift by differential scanning fluorimetry in presence of NADPH; in short: as §1
[7] = molecular target: T3, Carbonyl reductase [NADPH] 3 (Homo sapiens); test: Binding affinity to human recombinant carbonyl reductase 3 expressed in Escherichia coli assessed as thermal shift by differential scanning fluorimetry in absence of cofactor; in short: as §1
[8] = molecular target: T2, Carbonyl reductase [NADPH] 1 (Homo sapiens); test: Binding affinity to human recombinant carbonyl reductase 1 expressed in Escherichia coli assessed as NADPH oxidation at 200 uM relative to isatin
In short: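 Substrate test used 200 nM purified CBR1 and 200 µM NADPH, injected onto compound at 200 µM in 50 mM sodium phosphate pH 6.8 with 1 mM MgCl2. NADPH oxidation was read as the fluorescence decrease at 460 nm (excitation 355 nm). Rate came from linear regression after normalizing to the fluorescence rise on injection. Run in triplicate and expressed as % of the isatin rate.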

Oc1cc(Cl)ccc1Oc1ccc(Cl)cc1Cl [TRICLOSAN] gave an IC50 [1] of 400 nM, a Ki [1] of 60 nM and a Tm [2] of under 2 °C. It also gave a Tm [3] of under 2 °C, a Tm [4] of under 2 °C and a Tm [5] of 3.4 °C. For the same compound, the Tm [6] was under 2 °C and the Tm [7] was under 2 °C.
In the case of O=c1c(O)c(-c2ccc(O)c(O)c2)oc2cc(O)cc(O)c12, the Tm [2] is reported as under 2 °C, the Tm [3] is reported as under 2 °C and the Tm [4] is reported as under 2 °C. It also gave a Tm [5] of under 2 °C, a Tm [6] of under 2 °C and a Tm [7] of under 2 °C.
COc1cc(O)c2c(c1)oc(=O)c1c3cc(O)c(O)cc3oc21 [WEDELOLACTONE] gave an IC50 [1] of 3780 nM, a Ki [1] of 600 nM and a Tm [2] of 2 °C. The Tm [3] was under 2 °C, the Tm [4] was under 2 °C and the Tm [5] was 5.1 °C. The Tm [6] was under 2 °C, the Tm [7] was under 2 °C and the Activity [8] was 5.8%.
COc1ccc(-c2coc3cc(O)cc(O)c3c2=O)cc1 [BIOCHANIN] was tested, and the IC50 [1] was 12700 nM, the Ki [1] was 2030 nM and the Tm [2] was under 2 °C. For the same compound, the Tm [3] was under 2 °C, the Tm [4] was under 2 °C and the Tm [5] was 2.7 °C. The Tm [6] was under 2 °C, the Tm [7] was under 2 °C and the Activity [8] was 9.3%.
Work on O=c1cc(-c2ccccc2)oc2cc(O)cc(O)c12 [CHRYSIN] yielded an IC50 [1] of 670 nM, a Ki [1] of 110 nM and a Tm [2] of under 2 °C. The Tm [3] was under 2 °C, the Tm [4] was under 2 °C and the Tm [5] was 4.6 °C. For the same compound, the Tm [6] was under 2 °C, the Tm [7] was under 2 °C and the Activity [8] was 16.3%.
Compound O=c1c(-c2ccc(O)cc2)coc2cc(O)cc(O)c12 has a Tm [2] of under 2 °C, a Tm [3] of under 2 °C and a Tm [4] of under 2 °C. For the same compound, the Tm [5] was under 2 °C, the Tm [6] was under 2 °C and the Tm [7] was under 2 °C.
In the case of O=C1C[C@@H](c2ccc(O)cc2)Oc2cc(O)cc(O)c21 [NARINGENIN], the IC50 [1] is reported as 21500 nM, the Ki [1] is reported as 3430 nM and the Tm [2] is reported as under 2 °C. It also gave a Tm [3] of under 2 °C, a Tm [4] of under 2 °C and a Tm [5] of 2.3 °C. For the same compound, the Tm [6] was under 2 °C, the Tm [7] was under 2 °C and the Activity [8] was 4.7%.
